This is a sample that favours compounds with a hit; in the whole collection about 3.9% have one here.
TIM10 inh: growth inhibitors of TIM10 yeast strain | S. cerevisiae TIM10 strain growth, BacTiter-Glo luminescence, 24 h | inhibition, % at 10 µM | hit rate 1.4% among 330,000 | AID 463195;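 active means inhibition of 40% or more at the single tested concentration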;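 further: wild-type TIM10 isogenic control strain grown at permissive 25 °C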
XBP1 UPR activ: activators of adaptive arm of unfolded protein response (XBP1); CHO-XBP1 luciferase reporter, IRE1-XBP1 UPR activation, luminescence; percent of tunicamycin response, DMSO as zero; activation, % at 20 µM; hit rate 0.33% among 330,000;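 active means versus positive control, 20 µM dose yields 30% or more activation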;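 further: 100% = tunicamycin at 10 µg/mL and 0% = DMSO only wells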
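Assay system: CHO-XBP1 luciferase reporter cells; Schedule: 6 h treatment, 37 °C; Detection: glow luminescence from Steady-Glo reagent; Benchmarks: high control tunicamycin 10 µg/mL final, low control DMSO vehicle only.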
tim23-1 inh: growth inhibitors of tim23-1 mutant yeast | AID 463212 | hit rate 1.3% among 330,000 | S. cerevisiae tim23-1 growth, BacTiter-Glo luminescence, 24 h | inhibition, % at 20 µM;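 active means growth inhibition of the mutant yeast at or above 50%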;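 further: temperature-sensitive mutant grown at 25 °C; plate controls were DMSO-treated mutant yeast for no effect and medium wells lacking yeast for full effect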
tim10-1 inh: inhibits growth of tim10-1 mutant yeast | inhibition, % at 20 µM | hit rate 2.2% among 330,000 | AID 463190 | S. cerevisiae tim10-1 ts strain growth, BacTiter-Glo, 24 h;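 active means inhibition of at least 40%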;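 further: mutant grown at 25 °C; 0% = DMSO wells with yeast and 100% = wells holding no yeast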
CHOP UPR activ: apoptotic UPR (CHOP) activation. AID 449763. hit rate 0.34% among 330,000. activation, % at 10 µM. CHO-CHOP luciferase reporter, luminescence; percent of tunicamycin response over DMSO baseline;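 active means at 10 µM dose, activation of 40% or more, normalized to positive control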;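 further: 100% = tunicamycin at 10 µg/mL and 0% = DMSO alone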
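Test system: CHO CHOP reporter cells. Input: 500 CHO-CHOP cells per well. Medium: F12 with 10% FBS. Technique: luciferase luminescence. Measure: percent activation relative to tunicamycin control. Dosing: 10 µM compound, 0.5% DMSO. Timing: 16-18 h cell attachment, then 6 h compound exposure, 37 °C.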
tim10-1 conf: confirmation of tim10-1 mutant yeast growth inhibitors; hit rate 56% among 7,400; shares compounds with tim10-1 inh; inhibition, % at 20 µM; S. cerevisiae tim10-1 ts strain growth, BacTiter-Glo, 24 h;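 active means inhibition of yeast growth at or above a set limit in either of two repeat tests at 20 µM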;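 further: tim10-1 mutant grown at permissive 25 °C to find synthetic lethal compounds; 0% = DMSO yeast wells and 100% = medium wells without yeast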
Numbers without * were called inactive; x = not tested or not shown.

SMILES | TIM10 inh | XBP1 UPR activ | tim23-1 inh | tim10-1 inh | CHOP UPR activ | tim10-1 conf
CN(Cc1c(F)cccc1Cl)C(=O)c1ccc(NS(=O)(=O)c2ccc3[nH]c(=O)[nH]c3c2)cc1 | 0.3 | 0.3 | 9.0 | 12.9 | -3.2 | x
Cc1ccccc1OCC(=O)N=Nc1c(O)n(C)c2ccccc12 | 19.5 | 2.1 | 17.5 | 14.7 | 1.7 | x
O=C(Nc1ccc2c(c1)CCC2)c1ncoc1-c1ccccc1F | -8.9 | -0.2 | 16.6 | 8.6 | 2.5 | x
Clc1ccccc1C1Nc2cccc3cccc(c23)N1 | 23.2 | -5.4 | 34.7 | 42.9* | 1.0 | 33.7*
Cc1ccc(C(=O)NNc2ncnc3c2cnn3C)cc1 | 10.0 | -0.7 | 10.3 | -0.4 | 3.7 | x
CC(C)n1c(O)c(N=NC(=O)Cn2ccc(C(F)(F)F)n2)c2ccccc21 | 15.2 | 0.3 | 7.6 | 43.9* | 0.2 | 28.1
CCCc1cc(=O)oc2cc(C)cc(OC(C)C(=O)NCc3ccncc3)c12 (configuration not stated) | 7.2 | -3.1 | 10.6 | -3.3 | 0.0 | x
CC(C)(C)c1ccc(C(=O)CC(Sc2ccc(Cl)cc2)C(=O)O)cc1 (configuration not stated) | 39.7 | -0.9 | 41.8 | 40.7* | 3.5 | 50.8*
Cc1ccccc1OCc1nnc(SCC(=O)Nc2ccc3nc(SCC(=O)Nc4ccccc4)sc3c2)n1C | -20.5 | -1.1 | -10.6 | -21.1 | 1.1 | x
COc1ccc(CCn2c(-c3ccco3)nc3nc4ccccc4nc32)cc1 | 28.4 | 1.6 | 18.3 | 41.2* | 4.5 | 11.8
Fc1cc(F)cc(Nc2nc(Cl)nc(NC3CCCC3)n2)c1 | -9.0 | 5.2 | 34.9 | 45.3* | 5.4 | 19.4*
CN1N=C(c2ccc(Cl)cc2)CC(c2ccc(Cl)cc2)C1=O (configuration not stated) | 12.2 | -1.4 | 39.8 | 42.4* | -1.3 | 29.1
O=C1c2ccccc2[C@@H]2C[C@@H](O)[C@H](Nc3cccc(C(F)(F)F)c3)CCN12 | -2.4 | 0.6 | 22.4 | 2.8 | 1.1 | x
COc1ccc(/C=N/Nc2cn[nH]c(=O)c2Cl)cc1 | 32.0 | 5.3 | 20.2 | 41.7* | 1.5 | 8.8
COc1ccc(CC(=O)Nc2nc(-c3cc(OC)ccc3OC)cs2)cc1 | 10.0 | -2.5 | 41.7 | 42.6* | -0.1 | 34.8*
Cn1c(-c2sccc2OCc2ccccc2)n[nH]c1=S | 9.1 | -2.7 | 10.2 | 50.0* | 3.4 | 16.1
Cc1ccc(N=C(NO)c2nonc2N)c(C)c1 | 4.4 | -2.0 | 8.9 | 24.9 | -0.6 | x
O=C(NCCNC(=O)c1ccc(Cl)cc1Cl)c1ccco1 | -19.1 | 0.2 | -2.0 | -7.9 | 0.3 | x
Cc1cc2c(cc1C)CSC(c1ccccc1O)SC2 | 33.7 | 6.7 | 39.2 | 61.6* | 1.7 | 35.2*
COc1ccc(/C=C/C(=O)c2oc3ccc(F)cc3c2C)cc1 | 26.8 | 1.6 | 29.1 | 40.9* | 1.4 | 31.4*
COc1cccc(NC(=O)Nc2cc(C)ccc2OC)c1 | 38.0 | 0.2 | 36.5 | 40.4* | -0.8 | 29.1
COc1ccccc1C(=O)Nc1ccccc1N1CCN(C(=O)c2ccc(Cl)cc2)CC1 | 29.1 | -1.8 | 43.9 | 47.3* | 2.0 | 16.8
COc1ccc(N2CCN(c3oc(Cc4ccccc4)nc3C#N)CC2)cc1 | 12.2 | -0.9 | 36.8 | 40.3* | -0.9 | 25.5
Cc1ccnc(-n2c(C)cc(/C=N/NC(=O)COc3cccc4cccnc34)c2C)c1 | 9.9 | 3.1 | 4.0 | -7.2 | 2.6 | x
CC1(C)Cc2nc3sc(C(N)=O)c(N)c3cc2CO1 | -7.7 | 2.1 | 1.4 | -0.4 | 0.0 | x
SMILES | TIM10 inh | XBP1 UPR activ | tim23-1 inh | tim10-1 inh | CHOP UPR activ | tim10-1 conf
CSc1nc(-c2ccccc2)cn1-c1ccc(NC(C)=O)cc1 | 15.2 | 0.6 | 35.7 | 45.8* | 6.2 | 31.2*
CC1(C)Cc2c(cnn2-c2ccc(F)cc2)C(NC(=O)c2ccoc2)C1 (configuration not stated) | 14.5 | -3.7 | 35.6 | 40.1* | 4.0 | 8.0
Cc1sc2ncnc(N3CCCCC3C)c2c1C (configuration not stated) | 5.7 | 0.4 | 27.6 | 41.6* | 2.2 | 21.9
COc1ccccc1-c1cc(C(F)(F)F)nc(S(=O)(=O)CCCC(=O)N2CCOCC2)n1 | 30.1 | -9.9 | 33.2 | 40.2* | -4.8 | 17.6
COc1ccc(C(=O)NCC2OCCc3ccccc32)c(O)c1 (configuration not stated) | 33.4 | 2.9 | 34.8 | 45.1* | 0.7 | 22.6
N#Cc1ncc(Cc2ccccc2)nc1C#N | 0.5 | 1.7 | 27.7 | 40.9* | 60.0* | 38.2*
COC(=O)C(C)NC(=O)C1CCCN1C(=O)CNC(=O)OCc1ccccc1 (configuration not stated) | 17.3 | -2.8 | 7.2 | 13.1 | -0.9 | x
COc1ccc(Br)cc1[C@H]1[C@H]2C=CC[C@@H](C)[C@@H]2C(=O)N1Cc1ccccc1 | 10.2 | -0.3 | 12.0 | 59.7* | 2.9 | 42.3*
Cc1ccc(NC(=S)Nc2cccc3ccccc23)cc1F | 27.3 | -3.1 | 35.6 | 48.6* | 3.1 | 25.9
CCN(CC)c1ncnc2c1sc1nc(C)cc(C)c12 | 9.2 | 11.2 | 23.6 | 42.5* | -1.4 | 18.9
Brc1ccccc1OCCCOc1cccc2cccnc12 | 35.4 | -1.1 | 40.7 | 11.4 | 10.3 | x
COc1ccc(/C=C/C(=O)c2ccccc2)cc1Cn1nnc2ccccc21 | 39.1 | -1.8 | 46.5 | 59.4* | 7.8 | 44.7*
O=[N+]([O-])c1ccc(Nc2ccc(Cl)cc2)nc1 | 11.0 | 1.6 | 41.9 | 58.6* | 0.8 | 41.8*
C=C1CCC[C@]2(C)C[C@H]3OC(=O)C(CN4CCCCC4CO)[C@H]3CC12 (some centres not stated) | 26.0 | -8.3 | 45.7 | 48.4* | 2.0 | 37.5*
O=C(O)c1ccc(C(=O)C(=O)c2ccccc2)cc1 | -1.4 | 0.0 | -0.4 | 7.8 | 2.4 | x
Cc1cc(N2CCC(C(=O)NC3CCCCC3)CC2)nc(-c2ccccc2)n1 | 26.5 | 0.7 | -7.5 | 45.3* | -0.6 | 16.1
Cc1nc2sc3c(=O)[nH]nnc3c2c(C)c1Br | 7.5 | -2.7 | 42.7 | 42.3* | 2.8 | 30.9
Cc1ccc(C)c(NC2CCCCC2NS(=O)(=O)c2ccccc2)c1 (configuration not stated) | 25.5 | -6.2 | 37.1 | 46.3* | 2.1 | 22.1
CCOc1ccc(NC(=S)NNc2ccnc3cc(Cl)ccc23)cc1 | 14.3 | -3.5 | 8.9 | 46.9* | 1.4 | 4.5
CSc1ccccc1NC(=O)CO/N=C(\C)c1cc2ccccc2o1 | 25.3 | 3.2 | 16.0 | 18.8 | 0.2 | x
